Test results taken from paper PMC4324687 (Pharmacology Research & Perspectives, 2015).
Several values for one entry are separate records, joined by “and”; a condition that tells them apart may be missing. Equal values may be shown once. Read-outs that look alike come from different tables or passages of the source.

How the values were obtained:
[1] = Pharmacokinetics of 14C-vemurafenib-related material; assay type: in vivo, human; settings: for Cmax, mean ± SD [CV%]: single oral 960-mg dose
[2] = cited from earlier work
CYP3A4 = settings: human liver microsomes; ref F. Hoffmann-La Roche, data on file; cited from earlier work
[3] = Metabolic profiling of pooled plasma; assay type: in vivo, human; settings: for proportion of total chromatographic radioactivity in plasma, overall: over the 48-h interval postdose
[4] = system: patients with metastatic melanoma; test: Safety assessments in patients with metastatic melanoma; assay type: in vivo, human
Method in brief: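 Seven patients received a single oral 960-mg dose of 14C-labelled test compound on day 15 after ≥8 h fasting. Monitoring ran through the study and a 28-day follow-up and covered adverse events, routine laboratory values, physical examination, vital signs, electrocardiography, dermatology, and head/neck and chest CT. SCC cases were followed until death, consent withdrawal or loss to follow-up. Severity was graded by NCI CTCAE v4.0 and summarised.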

[5] = assay type: in vivo, human
[6] = dog plasma after oral administration; ref F. Hoffmann-La Roche, data on file; cited from earlier work
[7] = ref F. Hoffmann-La Roche, data on file, cited from earlier work
[8] = Metabolic profiling of pooled feces; assay type: in vivo, human
[9] = Metabolic profiling of pooled urine; assay type: in vivo, human; settings: single pool 0–96 h
[10] = cited from earlier work; remark: listed apart in the source
[11] = plasma, N=5, listed as 14C-vemurafenib
[12] = laboratory evaluation, of seven patients
[13] = within 18 days after dosing, listed as 14C-vemurafenib

## CCCS(=O)(=O)Nc1ccc(F)c(C(=O)c2c[nH]c3ncc(-c4ccc(Cl)cc4)cc23)c1F [vemurafenib]
[1]; N=5
  Blood/plasma AUC ratio, mean ± SD [CV%]: 0.72 ± 0.050 [6.83]
[1]; assuming 40–50% of whole blood is cells
  14C-vemurafenib-related material that might be bound to the cellular compartment in whole blood: 10–20%
[1]; blood, N=5
  Tmax, median (minimum–maximum): 4.1 (4–12) ^1 h
  t½ (elimination half-life), mean ± SD [CV%]: 84.4 ± 24.6 [29.1] h
  Cmax, mean ± SD [CV%]: 5.25 ± 1.71 [32.5] μg eq/mL
[1]; human, blood and plasma, oral, 960 mg
  Blood/plasma AUC ratio, range: 0.69–0.81
[1]; plasma
  plasma elimination half-life of 14C-vemurafenib-related material, range: 51 to 86 h
[1]; plasma, N=5
  Tmax, median (minimum–maximum): 4.1 (4–12) ^1 h
  t½ (elimination half-life) of 14C-vemurafenib-related material, mean ± SD [CV%]: 71 h
[1]; [11]
  t½ (elimination half-life) of 14C-vemurafenib-related material, mean ± SD [CV%]: 71.1 ± 15.4 [21.6] h
  Cmax, mean ± SD [CV%]: 7.83 ± 2.28 [29.1] μg eq/mL
[2]; phase 1 data, ref Flaherty et al. [2010]
  maximum tolerated dose and recommended dose for further clinical evaluation: 960 mg twice daily
[2]; phase 1 trial PLX06-02, ref phase 1 trial PLX06-02
  pharmacokinetics with hand-filled capsules versus tablets: No differences
CYP3A4
  primary enzyme responsible for metabolism and formation of hydroxylated metabolites: CYP3A4 was the primary enzyme
[3]; 4–6 h pool
  proportion of radioactivity in pooled plasma, mean ± SD: 99.5 ± 1.4%
[3]; 12–24 h pool
  proportion of radioactivity in pooled plasma, mean ± SD: 95.9 ± 5.5%
[3]; 36–48 h pool
  proportion of radioactivity in pooled plasma, mean ± SD: 96.0 ± 3.8%
[3]; listed as parent compound
  proportion of total chromatographic radioactivity in plasma, overall: 95%
[3]; listed as parent molecule
  proportion of total chromatographic radioactivity in plasma, overall: > 95%
[4]; NCI CTCAE grade 1 or 2
  severity of most adverse events: mild or moderate
[4]; cuSCC, cuSCC and keratoacanthoma, considered related
  serious adverse events (all grade 3), number of events: Three
[4]; [12]
  elevated low-density lipoprotein cholesterol level: three
  grade 3 lymphopenia: four
  low white blood cell count: three
[4]; seven patients
  changes in electrocardiography or vital signs: No clinically significant changes
  patients with at least one adverse event related to vemurafenib: All patients
  treatment discontinuation because of an adverse event: No patient discontinued treatment
[4]; seven patients, 960 mg twice daily
  tolerability: well-tolerated
[5]; cumulative excretion in feces
  time within which the majority of fecal radioactivity was eliminated: ≤ 264 h
[5]; cumulative excretion in urine
  time within which the majority of urinary radioactivity was eliminated: ≤ 192 h
[5]; within 18 days after dosing
  radioactivity recovered in feces, mean ± SD: Approximately 94%
  radioactivity recovered in feces, range: 89.4–97.6%
  radioactivity recovered in urine, mean: ≤ 1%
  radioactivity recovered in urine, range: 0.56–1.63%
[5]; [13]
  radioactivity recovered in feces, mean ± SD: 94.1% and 94.1 ± 2.7%
  radioactivity recovered in urine, mean: < 1%
[5]; within 18 days after dosing, seven patients
  14C-vemurafenib-related material recovered from urine and feces, range: 91.0–98.3%
[6]
  component status of unchanged parent drug in plasma: major component
[7]; rat plasma after oral administration
  component status of unchanged parent drug in plasma: major component
[7]; rats
  route of recovery of vemurafenib-derived radioactivity (parent plus metabolites): primarily recovered in feces
[8]; 48–96 h pool
  proportion of radioactivity in feces, mean: 55.5 ± 20.1%
[8]; first 48 h
  % of the total input dose found in pooled feces: 38%
[8]; first 48 h pool
  proportion of all recovered radioactivity in feces, mean ± SD: 94.2 ± 5.8%
[8]; within the first 96 h
  % of the total radioactive dose found in pooled feces: ~55%
[9]
  % of total administered (input radioactive) dose in urine: ~1%
[10]; continual multiple-dose vemurafenib, ref Genentech, Inc. [2014]
  median elimination half-life (population PK modeling): 57 h
[10]; single dose, ref Ribas et al. [2014]
  elimination half-life after a single dose: ~25 h
